Test results from ChEMBL document CHEMBL1154829, “Iridoids from Fraxinus excelsior with adipocyte differentiation-inhibitory and PPARalpha activation activity” (2010).
The source made the active and inactive calls. The calls are words filed in the database; no cut-off is given here.

How the values were obtained:
3T3-L1 [1] = test: Inhibition of adipocyte differentiation in mouse 3T3L1 cells assessed as inhibition of 2 deoxy-D[3H]glucose uptake at 0.05 mg/ml […] by scintillation counter relative to control; format: functional
3T3-L1 [2] = test: Inhibition of adipocyte differentiation in mouse 3T3L1 cells assessed as inhibition of 2 deoxy-D[3H]glucose uptake at 0.01 mg/ml […] by scintillation counter relative to control; format: functional
3T3-L1 [3] = test: Inhibition of adipocyte differentiation in mouse 3T3L1 cells assessed as inhibition of 2 deoxy-D[3H]glucose uptake at 0.1 mg/ml […] by scintillation counter relative to control; format: functional
[4] = target: T1, Peroxisome proliferator-activated receptor alpha (Homo sapiens) (UniProt Q07869); test: Activation of PPARalpha transfected into HEK cells at 100 uM by luciferase assay; format: cell-based; details: HEK293
T1 sequence (whole entry): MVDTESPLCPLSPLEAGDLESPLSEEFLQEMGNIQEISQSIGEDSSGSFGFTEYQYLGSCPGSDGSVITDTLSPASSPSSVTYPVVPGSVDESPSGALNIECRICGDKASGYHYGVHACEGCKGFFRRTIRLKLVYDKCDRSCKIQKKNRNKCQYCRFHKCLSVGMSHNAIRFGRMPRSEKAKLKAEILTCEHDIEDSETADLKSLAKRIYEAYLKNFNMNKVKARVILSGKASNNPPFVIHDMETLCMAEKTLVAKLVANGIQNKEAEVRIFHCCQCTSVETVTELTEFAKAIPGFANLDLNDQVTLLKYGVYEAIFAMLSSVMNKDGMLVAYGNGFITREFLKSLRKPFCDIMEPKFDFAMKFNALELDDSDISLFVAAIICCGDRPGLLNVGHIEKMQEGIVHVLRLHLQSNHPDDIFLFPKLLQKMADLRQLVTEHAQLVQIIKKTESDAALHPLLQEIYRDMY
Summary of the method: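 HEK cells in DMEM with 10% FBS, 1% penicillin-streptomycin and 2 mM L-glutamine at 37 °C, 5% CO2. Seeded at 80 000/well 24 h before PEI transfection (1 µg plasmid, 4 h). Compounds dissolved in DMSO and added in supplemented DMEM for 48 h. Lysate luciferase read by luminometer, normalized to β-gal, relative to DMSO control. Three independent runs; mean ± SD.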

[5] = target: T2, Solute carrier family 2, facilitated glucose transporter member 4 (Homo sapiens) (UniProt P14672); test: Stimulation of GLUT4 glucose transport
T2 sequence (whole entry): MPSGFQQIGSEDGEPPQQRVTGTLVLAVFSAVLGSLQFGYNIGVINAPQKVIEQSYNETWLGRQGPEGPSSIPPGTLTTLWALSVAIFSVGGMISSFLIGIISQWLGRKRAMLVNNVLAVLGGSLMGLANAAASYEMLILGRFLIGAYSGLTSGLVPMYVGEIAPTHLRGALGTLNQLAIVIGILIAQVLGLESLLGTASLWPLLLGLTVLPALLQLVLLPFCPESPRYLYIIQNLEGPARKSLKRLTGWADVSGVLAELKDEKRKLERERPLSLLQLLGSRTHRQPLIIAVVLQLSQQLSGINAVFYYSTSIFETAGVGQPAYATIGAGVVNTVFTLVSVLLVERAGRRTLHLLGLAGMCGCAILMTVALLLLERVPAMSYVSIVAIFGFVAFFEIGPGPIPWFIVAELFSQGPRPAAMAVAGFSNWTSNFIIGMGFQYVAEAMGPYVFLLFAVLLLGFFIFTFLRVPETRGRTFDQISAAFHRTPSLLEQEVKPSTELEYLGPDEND

3T3-L1 [6] = test: Inhibition of adipocyte differentiation in mouse 3T3L1 cells assessed as inhibition of 2 deoxy-D[3H]glucose uptake at 0.2 mg/ml […] by scintillation counter relative to control; format: functional
3T3-L1 [7] = test: Inhibition of adipocyte differentiation in mouse 3T3L1 cells assessed as inhibition of 2 deoxy-D[3H]glucose uptake at 0.5 mg/ml after 15 mins by scintillation counter relative to control; format: functional
3T3-L1 [8] = test: Inhibition of adipocyte differentiation in mouse 3T3L1 cells assessed as inhibition of 2 deoxy-D[3H]glucose uptake at 1 mg/ml […] by scintillation counter relative to control; format: functional

Compound | inhibition at 50 µg/mL (3T3-L1 [1]) [%] | inhibition at 10 µg/mL (3T3-L1 [2]) [%] | inhibition at 100 µg/mL (3T3-L1 [3]) [%] | Activity [4] [%] | activation [5] | inhibition at 200 µg/mL (3T3-L1 [6]) [%] | inhibition at 500 µg/mL (3T3-L1 [7]) [%] | inhibition at 1000 µg/mL (3T3-L1 [8]) [%]
C/C=C1\[C@H](O[C@@H]2O[C@H](CO)[C@@H](O)[C@H](O)[C@H]2O)OC=C(C(=O)OC)[C@H]1CC(=O)OC [OLEOSIDE DIMETHYL ESTER] | -7.3 | 78.2 | -81 | 27.9 | inactive | – | – | –
C/C=C1/[C@H](O[C@@H]2O[C@H](CO[C@@H]3O[C@H](CO)[C@@H](O)[C@H](O)[C@H]3O)[C@@H](O)[C@H](O)[C@H]2O)OC=C(C(=O)OC)[C@H]1CC(=O)OCCc1ccc(O)cc1 [EXCELSIDE B] | -16.7 | – | – | 24.8 | inactive | -30.8 | -22.7 | -24.3
C/C=C1\C(CC(=O)OC[C@H]2O[C@@H](OCCc3ccc(O)cc3)[C@H](O)[C@@H](O)[C@@H]2O)C(C(=O)OC)=CO[C@H]1O[C@@H]1O[C@H](CO)[C@@H](O)[C@H](O)[C@H]1O (stereo partly drawn) [NUZHENIDE] | -15.2 | – | – | 12.2 | inactive | -28.3 | -27.9 | -38.2
C/C=C1/[C@H](O[C@@H]2O[C@H](CO)[C@@H](O)[C@H](O[C@@H]3O[C@H](CO)[C@@H](O)[C@H](O)[C@H]3O)[C@H]2O)OC=C(C(=O)OC)[C@H]1CC(=O)Oc1ccc(CCO)cc1 | -17.1 | 77.6 | -49.7 | – | – | – | – | –
O=C(O)C1CN2C(N1)[C@H](O)[C@@H](O)[C@H](O)[C@H]2CO (stereo partly drawn) | 2.3 | – | – | 21 | inactive | -8.3 | -10.4 | -2.1
C/C=C1/[C@H](O[C@@H]2O[C@H](CO[C@@H]3O[C@H](CO)[C@@H](O)[C@H](O)[C@H]3O)[C@@H](O)[C@H](O)[C@H]2O)OC=C(C(=O)OC)[C@H]1CC(=O)OC [EXCELSIDE A] | 30.9 | 102 | -16.6 | – | inactive | – | – | –
C/C=C1\[C@H](O[C@@H]2O[C@H](CO)[C@@H](O)[C@H](O)[C@H]2O)OC=C(C(=O)OC)[C@H]1CC(=O)O | -34.8 | -7.9 | -85.2 | – | inactive | – | – | –
C/C=C1/[C@H](O[C@@H]2O[C@H](CO)[C@@H](O)[C@H](O)[C@H]2O)OC=C(C(=O)OC)[C@H]1CC(=O)OCCc1ccc(O)cc1 [LIGSTROSIDE] | -76.4 | -9.3 | -9.8 | – | inactive | – | – | –
